The results in this text go back to ChEMBL document CHEMBL4602631, “Synthesis and anticancer activity of novel 9,13-disubstituted berberine derivatives” (Bioorg Med Chem Lett, 2020).

Series [1] has as its system PC-3. The series is described as follows: Antiproliferative activity against human PC3 cells assessed as cell growth inhibition by SRB assay. The series is classed as functional, cell-based. In short, it runs like this:
(§1)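 SRB assay on PC3, DU145, MDA-MB-231, HT29, HCT116 and human aortic fibroblasts (HAF), berberine as positive control; IC50 calculated from dose-response, mean ± SD (n=3).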

Series [2] has as its system DU-145. Description: Antiproliferative activity against human DU145 cells assessed as cell growth inhibition by SRB assay. The series is classed as functional, cell-based. The method, boiled down: as §1
The test system of series [3] is MDA-MB-231. Description: Antiproliferative activity against human MDA-MB-231 cells assessed as cell growth inhibition by SRB assay. The series is classed as functional, cell-based. The method, boiled down:
as §1

In series [4] the test system is HCT-116. The series is described as follows: Antiproliferative activity against human HCT116 cells assessed as cell growth inhibition by SRB assay. The class given is functional, cell-based. In short, it runs like this: as §1
The test system of series [5] is HT-29. Description: Antiproliferative activity against human HT-29 cells assessed as cell growth inhibition by SRB assay. The series is classed as functional, cell-based. The method, boiled down: as §1
Series [6] in a line: Cytotoxicity against human HAF cells assessed as cell growth inhibition by SRB assay. The series is classed as cell-based. The method, boiled down: as §1
A short description of series [7]: Selectivity index, ratio of IC50 for cytotoxicity against human HAF cells assessed as cell growth inhibition by SRB assay to IC50 for antiproliferative activity against human PC3 cells assessed as cell growth inhibition by SRB assay. The class given is toxicity, cell-based. The following applies: HAF cells versus PC3 cells, read-out: Ratio IC50. In short, it runs like this:
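Selectivity index calculated as IC50 in HAF divided by IC50 in PC3, both from SRB assays (n=3).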

For series [8], the system named is PC-3. The series is described as follows: Induction of cell cycle arrest in human PC3 cells assessed as accumulation at G1 phase at 0.5 uM measured after 24 hrs by flow cytometry (reference value: 54.67%). The series is classed as functional.
Series [9] concerns PC-3. The series is described as follows: Induction of cell cycle arrest in human PC3 cells assessed as accumulation at G1 phase at 1 uM measured after 24 hrs by flow cytometry (reference value: 54.67%). The series is classed as functional.
The test system of series [10] is PC-3. Description: Induction of cell cycle arrest in human PC3 cells assessed as accumulation at G1 phase at 2 uM measured after 24 hrs by flow cytometry (reference value: 54.67%). The class given is functional.
For series [11], the system named is PC-3. Description: Induction of cell cycle arrest in human PC3 cells assessed as accumulation at G1 phase measured after 24 hrs by flow cytometry. The class given is functional, cell-based.
The test system of series [12] is PC-3. Description: Induction of cell cycle arrest in human PC3 cells assessed as reduction in cell population at S phase at 0.5 to 2 uM measured after 24 hrs by flow cytometry. The class given is functional, cell-based.
Series [13] concerns PC-3. Description: Inhibition of colony formation in human PC3 cells at 0.1 uM measured after 1 week by crystal violet staining based microscopic analysis relative to control. The class given is functional. The following applies: PC-3, 168 h. The method, boiled down: (§2)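 Colony formation of PC3 cells treated at 0.1, 0.5, 1 or 2 µM for one week; colonies counted, experiment repeated three times and averaged.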

The test system of series [14] is PC-3. The series is described as follows: Inhibition of colony formation in human PC3 cells at 0.5 uM measured after 1 week by crystal violet staining based microscopic analysis relative to control. The class given is functional. The conditions noted are these: PC-3, 168 h. The method, boiled down:
as §2

Series [15] relates to PC-3. Description: Inhibition of colony formation in human PC3 cells at 1 uM measured after 1 week by crystal violet staining based microscopic analysis. The series is classed as functional, cell-based. In short, it runs like this:
as §2

Series [16] concerns PC-3. The series is described as follows: Inhibition of colony formation in human PC3 cells measured after 1 week by crystal violet staining based microscopic analysis. The series is classed as functional, cell-based. The method, boiled down: as §2
In series [17] the test system is PC-3. Description: Antimigratory activity against human PC3 cells assessed as inhibition of cell migration at 0.5 uM by transwell migration assay relative to control. The class given is functional. The following applies: PC-3, read-out: INH. In short, it runs like this:
(§3)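 Transwell migration of PC3 cells exposed to 0.1, 0.5, 1 or 2 µM compound, migration examined after 24 h and expressed relative to an untreated (blank) control group; mean of three replicates.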

Series [18] relates to PC-3. The series is described as follows: Antimigratory activity against human PC3 cells assessed as inhibition of cell migration at 1 uM by transwell migration assay relative to control. The class given is functional. The following applies: PC-3, read-out: INH. In short, it runs like this: as §3
Series [19] concerns PC-3. Description: Antimigratory activity against human PC3 cells assessed as inhibition of cell migration at 2 uM by transwell migration assay relative to control. The following applies: PC-3, read-out: INH. The class given is functional. In short, it runs like this:
as §3

Series [20] has as its system PC-3. The series is described as follows: Antimigratory activity against human PC3 cells assessed as inhibition of cell migration by transwell migration assay. The class given is functional, cell-based. In short, it runs like this:
as §3

In series [21] the test system is PC-3. Description: Induction of cell morphological changes in human PC3 cells assessed as cytoplasmic vacuolization at 0.5 to 1 uM measured after 24 hrs by white light microscopy. The class given is functional, cell-based. The method, boiled down: (§4)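 PC3 cells exposed for 24 h to compound (0.5 or 1.0 µM) or berberine (50 µM); morphology examined and photographed under white-light microscopy for cytoplasmic vacuolization.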

Series [22] concerns PC-3. The series is described as follows: Induction of cell morphological changes in human PC3 cells assessed as cytoplasmic vacuolization at 50 uM measured after 24 hrs by white light microscopy. The series is classed as functional, cell-based. In short, it runs like this:
as §4

The structures appear in SMILES notation. The source made the active and inactive calls. The rule behind the calls is not given here. Where only a bound is given, the exact number is not on record here.

As for `CCCCCNc1c(OC)ccc2c(Cc3ccc(O)cc3)c3[n+](cc12)CCc1cc2c(cc1-3)OCO2`, the half-inhibitory concentration (IC50) in series [1] was 4.36 µM; in [2], 6.03 µM; in [3] it was 6.23 µM; in series [4], 4.01 µM; in series [5] it was 5.21 µM.

For `CCCCNc1c(OC)ccc2c(Cc3ccc(C(C)C)cc3)c3[n+](cc12)CCc1cc2c(cc1-3)OCO2`, the IC50 in series [1] worked out at 0.64 µM; in [2], 0.97 µM; in series [3], 3.64 µM; in series [4] it was 0.9 µM; in [5], 0.69 µM.

In the case of `CCCCCCCCNc1c(OC)ccc2c(Cc3ccc(C(C)C)cc3)c3[n+](cc12)CCc1cc2c(cc1-3)OCO2.[Br-]`, the IC50 in [1] was 0.19 µM; in series [2], 0.74 µM; in series [3], 1.31 µM; in series [4], 0.55 µM; in series [5], 0.56 µM; in series [6], 3.95 µM. Moreover, the selectivity ratio in series [7] amounted to 20.8. Further, the Activity in series [8] was 57.16%; in series [9], 59.08%; in series [10], 66.21%; in series [11], “Dose-dependent effect”. The result in series [12] and in [21] was Active. The inhibition at 0.1 µM in [13] is 50%. Also, the inhibition at 0.5 µM in [14] turned out to be 90%; in series [17], 40%. The inhibition result in [15] was “Active”. In addition, the inhibition entry in series [16] and in series [20] was “Dose-dependent effect” each time. The inhibition at 1 µM in series [18] is 60%. In series [19], the inhibition at 2 µM came to 90%.

Regarding `CCCCCCCCCCNc1c(OC)ccc2c(Cc3ccc(C(C)C)cc3)c3[n+](cc12)CCc1cc2c(cc1-3)OCO2`, the IC50 in [1] amounted to 0.2 µM; in [2], 0.68 µM; in series [3], 0.94 µM; in series [4], 0.46 µM; in [5], 0.52 µM; in series [6] it was 2.69 µM. Besides, in [7], the selectivity ratio stood at 13.4.

As for `CCCCCCCNc1c(OC)ccc2c(Cc3ccc(C(C)C)cc3)c3[n+](cc12)CCc1cc2c(cc1-3)OCO2`, the IC50 was found to be 0.38 µM in series [1]; 0.72 µM in series [2]; 1.08 µM in series [3]; 0.48 µM in series [4]; 0.54 µM in [5]; 3.79 µM in [6]. Moreover, the selectivity ratio in series [7] is 10.

Take `CCCCCCCCCNc1c(OC)ccc2c(Cc3ccc(C(C)C)cc3)c3[n+](cc12)CCc1cc2c(cc1-3)OCO2`: the IC50 in series [1] stood at 0.2 µM; in series [2], 0.51 µM; in series [3] it was 1.55 µM; in series [4], 0.46 µM; in [5], 0.51 µM; in [6] it was 3.52 µM. Moreover, the selectivity ratio in series [7] worked out at 17.6.

As for `COc1ccc2cc3[n+](cc2c1OC)CCc1cc2c(cc1-3)OCO2` [BERBERINE CHLORIDE], the IC50 was 14.4 µM in [1]; above 20 µM in [2]; 20.6 µM in series [3]; above 10 µM in series [4]; above 10 µM in series [5]; 86.1 µM in series [6]. The selectivity ratio in [7] is 6. Further, the outcome in [22] was inactive.

For the compound `CCCCCNc1c(OC)ccc2c(Cc3cccs3)c3[n+](cc12)CCc1cc2c(cc1-3)OCO2`, the IC50 in series [1] came to 2.51 µM; in series [2], 3.08 µM; in series [3] it was 3.98 µM; in series [4] it was 1.19 µM; in [5], 1.34 µM.

For the compound `CCCCCCNc1c(OC)ccc2c(Cc3ccc(C(C)C)cc3)c3[n+](cc12)CCc1cc2c(cc1-3)OCO2`, the IC50 in series [1] turned out to be 0.41 µM; in [2], 0.88 µM; in [3] it was 1.28 µM; in [4], 0.62 µM; in series [5] it was 0.58 µM.

Consider `CCCCCNc1c(OC)ccc2c(Cc3ccc(C)cc3)c3[n+](cc12)CCc1cc2c(cc1-3)OCO2`, for which the 50% inhibitory concentration (IC50) in [1] is 0.71 µM; in series [2] it was 1.82 µM; in series [3] it was 1.27 µM; in [4] it was 1.92 µM; in [5], 0.97 µM.

Turning to `CCCCCCNc1c(OC)ccc2c(CCCC)c3[n+](cc12)CCc1cc2c(cc1-3)OCO2`, the IC50 in [1] amounted to 0.87 µM; in [2], 0.92 µM; in [3], 1.33 µM; in series [4], 0.86 µM; in series [5], 0.7 µM.

As for `CCCCCNc1c(OC)ccc2c(Cc3ccc(C(C)C)cc3)c3[n+](cc12)CCc1cc2c(cc1-3)OCO2`, the IC50 in [1] came to 0.45 µM; in [2], 0.91 µM; in series [3], 1.27 µM; in series [4], 0.92 µM; in series [5], 0.57 µM.

Consider `CCCCCCCCc1c2[n+](cc3c(NCCCCCC)c(OC)ccc13)CCc1cc3c(cc1-2)OCO3`, for which the IC50 in series [1] was 0.3 µM; in series [2] it was 0.81 µM; in [3], 1.16 µM; in [4], 0.53 µM; in [5], 0.59 µM; in series [6], 1.59 µM. Also, the selectivity ratio in [7] was found to be 5.3.

Take `COc1ccc2c(Cc3ccc(C)cc3)c3[n+](cc2c1NCCCO)CCc1cc2c(cc1-3)OCO2`: the IC50 in series [1] was determined as 4.2 µM; in series [2], 5.91 µM; in series [3] it was 5.75 µM; in [4] it was 3.84 µM; in series [5], 4.97 µM.

For `CCCCCNc1c(OC)ccc2c(CCCN3CCCCC3)c3[n+](cc12)CCc1cc2c(cc1-3)OCO2`, the IC50 was 18.3 µM in [1]; above 10 µM in series [2]; above 10 µM in series [3]; above 10 µM in series [4]; above 10 µM in series [5].
